Reference: ChEMBL document CHEMBL4665761, “Optimizing the Benefit/Risk of Acetyl-CoA Carboxylase Inhibitors through Liver Targeting” (J Med Chem, 2020)
In brackets after ≈: the same amount, converted by molar mass. Activity calls are given as the source filed them. The rule behind the calls is not given here.

Legend:
[1] = target: Acetyl-CoA carboxylase 2 (Homo sapiens, UniProt O00763); experiment: Inhibition of recombinant human ACC2 using acetyl coA as substrate incubated for 1 hr by transcreener fluorescence polarization assay
Chain of Acetyl-CoA carboxylase 2 (O00763 whole entry): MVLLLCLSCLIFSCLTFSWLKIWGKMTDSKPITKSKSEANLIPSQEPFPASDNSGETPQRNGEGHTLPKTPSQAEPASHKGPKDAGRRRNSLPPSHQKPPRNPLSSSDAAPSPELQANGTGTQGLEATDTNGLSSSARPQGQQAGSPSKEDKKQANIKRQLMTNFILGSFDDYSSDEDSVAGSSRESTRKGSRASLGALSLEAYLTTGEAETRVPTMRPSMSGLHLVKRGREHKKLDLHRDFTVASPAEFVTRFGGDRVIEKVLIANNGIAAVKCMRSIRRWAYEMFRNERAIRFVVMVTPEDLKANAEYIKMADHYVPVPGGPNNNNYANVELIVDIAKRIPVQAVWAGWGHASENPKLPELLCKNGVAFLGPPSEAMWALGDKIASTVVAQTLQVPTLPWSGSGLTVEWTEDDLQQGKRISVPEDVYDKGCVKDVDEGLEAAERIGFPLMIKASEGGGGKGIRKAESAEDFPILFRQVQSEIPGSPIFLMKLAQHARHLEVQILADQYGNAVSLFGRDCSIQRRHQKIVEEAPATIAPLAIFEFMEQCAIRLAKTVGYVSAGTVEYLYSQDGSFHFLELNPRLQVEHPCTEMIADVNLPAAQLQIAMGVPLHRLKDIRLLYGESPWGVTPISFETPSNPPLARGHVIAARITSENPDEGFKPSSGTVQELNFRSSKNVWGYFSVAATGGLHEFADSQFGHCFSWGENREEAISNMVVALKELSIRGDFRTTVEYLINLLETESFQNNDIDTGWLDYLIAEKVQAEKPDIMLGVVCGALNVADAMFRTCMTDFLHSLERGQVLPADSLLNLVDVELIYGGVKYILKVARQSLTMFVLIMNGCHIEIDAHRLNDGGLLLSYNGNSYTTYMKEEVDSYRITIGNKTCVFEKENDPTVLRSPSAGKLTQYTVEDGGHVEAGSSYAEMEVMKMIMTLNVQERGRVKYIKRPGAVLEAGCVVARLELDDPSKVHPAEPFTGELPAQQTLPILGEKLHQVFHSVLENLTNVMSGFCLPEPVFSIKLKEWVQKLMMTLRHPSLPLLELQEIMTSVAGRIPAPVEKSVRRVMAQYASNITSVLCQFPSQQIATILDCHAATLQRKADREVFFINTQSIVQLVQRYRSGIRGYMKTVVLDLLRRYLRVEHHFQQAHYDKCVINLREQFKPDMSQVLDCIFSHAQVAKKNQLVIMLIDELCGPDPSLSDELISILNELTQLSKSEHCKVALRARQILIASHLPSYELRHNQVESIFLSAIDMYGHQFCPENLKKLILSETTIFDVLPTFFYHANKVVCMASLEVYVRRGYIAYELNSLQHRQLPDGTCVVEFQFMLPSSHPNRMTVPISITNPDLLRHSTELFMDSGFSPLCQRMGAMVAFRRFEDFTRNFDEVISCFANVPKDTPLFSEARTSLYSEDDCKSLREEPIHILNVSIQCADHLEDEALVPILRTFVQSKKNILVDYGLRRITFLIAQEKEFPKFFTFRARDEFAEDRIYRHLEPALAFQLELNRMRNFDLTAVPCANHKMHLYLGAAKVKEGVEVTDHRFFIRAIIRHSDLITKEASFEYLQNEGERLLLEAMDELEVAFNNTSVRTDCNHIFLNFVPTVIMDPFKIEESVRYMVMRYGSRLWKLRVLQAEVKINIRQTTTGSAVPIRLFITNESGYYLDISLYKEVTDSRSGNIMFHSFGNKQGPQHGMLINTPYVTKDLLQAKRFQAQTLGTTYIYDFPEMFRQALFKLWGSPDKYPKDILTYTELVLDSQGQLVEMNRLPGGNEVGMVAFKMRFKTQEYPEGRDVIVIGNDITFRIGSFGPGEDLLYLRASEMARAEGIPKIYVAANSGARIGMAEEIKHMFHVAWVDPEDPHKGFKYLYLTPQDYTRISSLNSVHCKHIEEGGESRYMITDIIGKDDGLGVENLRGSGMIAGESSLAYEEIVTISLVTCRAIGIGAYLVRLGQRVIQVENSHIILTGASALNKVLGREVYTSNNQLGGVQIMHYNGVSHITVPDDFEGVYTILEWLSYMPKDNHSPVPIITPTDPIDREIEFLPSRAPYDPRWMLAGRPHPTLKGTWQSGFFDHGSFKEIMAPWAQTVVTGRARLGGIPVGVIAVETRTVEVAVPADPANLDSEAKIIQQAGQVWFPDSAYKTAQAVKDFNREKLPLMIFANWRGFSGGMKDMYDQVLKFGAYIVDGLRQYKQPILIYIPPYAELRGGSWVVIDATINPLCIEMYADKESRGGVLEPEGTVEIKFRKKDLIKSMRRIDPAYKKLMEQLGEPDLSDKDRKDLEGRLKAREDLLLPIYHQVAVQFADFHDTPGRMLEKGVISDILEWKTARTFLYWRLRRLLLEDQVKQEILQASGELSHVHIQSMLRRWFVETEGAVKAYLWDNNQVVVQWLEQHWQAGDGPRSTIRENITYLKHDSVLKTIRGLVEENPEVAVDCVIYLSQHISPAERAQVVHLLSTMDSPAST
Summary of the method: (§1)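 Recombinant human enzyme, Transcreener assay run per an earlier protocol. IC50 is the geometric mean of at least three replicates, also given as pIC50 ± SD.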

[2] = target: Acetyl-CoA carboxylase 1 (Homo sapiens, UniProt Q13085); experiment: Inhibition of recombinant human ACC1 using acetyl coA as substrate incubated for 1 hr by transcreener fluorescence polarization assay; summary of the method: as §1
[3] = Apparent permeability in MCDKII-LE cells at 2 uM incubated for 30 mins; format: ADME, cell-based, Canis lupus familiaris, MDCKII-LE; conditions: dog, MDCK
Summary of the method: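 MDCK-LE (low-efflux) cell monolayers with a 30 min pre-incubation. Read-out is apparent passive permeability (Papp, 10^-6 cm/s).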

[4] = Octanol-water partition coefficient, logD of compound at pH 7.4 at 0.5 to 2 mg incubated for 1 hr by HPLC based shake-flask method; format: physicochemical; conditions: dose 0.5-2 mg
Summary of the method: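 Shake-flask octanol/water partition at pH 7.4.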

[5] = Cmax in Wistar-Hannover rat plasma at 4 mg/kg, po and measured up to 24 hrs by LC/MS-MS analysis; format: ADME, organism-based; set-up: route oral, dose 4 mg/kg, time <=24
[6] = Thermodynamic solubility of the compound at pH 6.5 after 24 hrs; format: physicochemical; conditions: buffer, read-out: Therm_solubility
[7] = Half life in Wistar-Hannover rat plasma at 1 mg/kg, iv and measured up to 24 hrs by LC/MS-MS analysis; format: ADME, organism-based
Summary of the method: (§2)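 Male Wistar-Hannover rats (240–350 g) with jugular vein cannulas, dosed 1 mg/kg IV (2 mL/kg) or PO. IV vehicle was 10% DMSO/90% of 20% sulfobutylether-β-cyclodextrin in water, or 10% DMSO/30% PEG400/60% water. Plasma was analysed by LC-MS/MS. Parameters come from plasma concentration–time data, n = 2: Cmax observed directly, AUC0-24 by the linear trapezoidal rule, CL = IV dose/AUC, Vss = dose/(AUC × elimination rate constant).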

[8] = Clearance in Wistar-Hannover rat plasma at 1 mg/kg, iv and measured up to 24 hrs by LC/MS-MS analysis; format: ADME, organism-based; summary of the method: as §2
[9] = Thermodynamic solubility of the compound at pH 7.4 after 24 hrs; format: physicochemical; conditions: buffer, read-out: Therm_solubility
[10] = Thermodynamic solubility of the compound at pH 1.2 after 24 hrs; format: physicochemical; conditions: buffer, read-out: Therm_solubility
[11] = Metabolic intrinsic clearance in human hepatocytes assessed per million cells incubated for 2 hrs; format: ADME, cell-based, Hepatocyte; conditions: read-out: CLH
Summary of the method: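 Cryopreserved human hepatocytes incubated for 2 h. In vitro half-lives scaled to intrinsic clearance, expressed per 10^6 cells.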

[12] = target: T1, OATP1B3 (Homo sapiens, UniProt Q9NPD5); experiment: Substrate activity at human OATP1B3 stably expressed in HEK293 cells assessed as ratio of total to passive cellular uptake at 1 to 3 uM incubated for 0.5 to 4 mins by LC/MS-MS analysis; format: ADME, cell-based; conditions: HEK293 cells stably expressing human OATP1B3, dose 1-3 µM, time 0.5-4 min
T1 sequence (Q9NPD5 whole entry): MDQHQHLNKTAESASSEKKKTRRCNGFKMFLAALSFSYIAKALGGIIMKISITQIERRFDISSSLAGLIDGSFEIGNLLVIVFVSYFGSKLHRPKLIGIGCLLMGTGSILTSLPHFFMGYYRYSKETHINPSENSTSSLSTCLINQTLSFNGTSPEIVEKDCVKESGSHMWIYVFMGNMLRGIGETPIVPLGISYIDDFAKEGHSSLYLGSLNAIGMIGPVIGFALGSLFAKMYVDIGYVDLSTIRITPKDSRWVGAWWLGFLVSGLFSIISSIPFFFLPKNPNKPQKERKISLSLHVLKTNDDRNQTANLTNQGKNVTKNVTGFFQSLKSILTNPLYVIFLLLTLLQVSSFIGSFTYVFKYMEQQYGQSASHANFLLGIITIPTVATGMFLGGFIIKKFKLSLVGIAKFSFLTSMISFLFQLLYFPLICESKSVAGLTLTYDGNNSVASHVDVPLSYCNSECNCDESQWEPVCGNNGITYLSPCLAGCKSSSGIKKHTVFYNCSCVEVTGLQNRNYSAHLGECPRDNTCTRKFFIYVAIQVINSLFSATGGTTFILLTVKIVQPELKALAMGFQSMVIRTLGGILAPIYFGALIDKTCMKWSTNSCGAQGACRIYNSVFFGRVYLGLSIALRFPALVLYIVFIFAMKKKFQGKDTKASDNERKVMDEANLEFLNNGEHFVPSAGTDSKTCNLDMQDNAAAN
Summary of the method: (§3)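 Stably transfected HEK293 cells and wild-type parental cells, cultured to confluency in DMEM with 10% heat-inactivated FBS and 5 µg/mL blasticidin. Uptake at 1–3 µM in HBSS/20 mM HEPES pH 7.4, 37 °C, 0.5–4.0 min. Cells washed in ice-cold buffer, lysed in MeOH, quantified by LC-MS/MS and normalized to protein. Ratio is transfected/parental uptake; >2 denotes substrate.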

[13] = Apparent volume of distribution at steady state in Wistar-Hannover rat plasma at 1 mg/kg, iv and measured up to 24 hrs by LC/MS-MS analysis; format: ADME, organism-based; conditions: read-out: Vdss(app); summary of the method: as §2
[14] = AUC (0 to 24 hrs) in Wistar-Hannover rat plasma at 1 mg/kg, iv and measured up to 24 hrs by LC/MS-MS analysis; format: ADME, organism-based; set-up: route intravenous, dose 1 mg/kg, time <=24
Summary of the method: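 Male Wistar-Hannover rats (240–350 g) with jugular vein cannulas were given 1 mg/kg IV at 2 mL/kg. Vehicle, depending on compound, was 10% DMSO/90% of 20% sulfobutylether-β-cyclodextrin in water or 10% DMSO/30% PEG400/60% water. AUC0–24 came from plasma concentration–time data by the linear trapezoidal rule, averaged for n = 2. Lower detection limit was 1 ng/mL.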

[15] = species: Rattus norvegicus; experiment: Fraction unbound in rat plasma by equilibrium dialysis method
[16] = target: T2, OATP1B1 (Homo sapiens, UniProt Q9Y6L6); experiment: Substrate activity at human OATP1B1 stably expressed in HEK293 cells assessed as ratio of total to passive cellular uptake at 1 to 3 uM incubated for 0.5 to 4 mins by LC/MS-MS analysis; format: ADME, cell-based; conditions: HEK293 cells stably expressing human OATP1B1, dose 1-3 µM, time 0.5-4 min; summary of the method: as §3
T2 sequence (Q9Y6L6 whole entry): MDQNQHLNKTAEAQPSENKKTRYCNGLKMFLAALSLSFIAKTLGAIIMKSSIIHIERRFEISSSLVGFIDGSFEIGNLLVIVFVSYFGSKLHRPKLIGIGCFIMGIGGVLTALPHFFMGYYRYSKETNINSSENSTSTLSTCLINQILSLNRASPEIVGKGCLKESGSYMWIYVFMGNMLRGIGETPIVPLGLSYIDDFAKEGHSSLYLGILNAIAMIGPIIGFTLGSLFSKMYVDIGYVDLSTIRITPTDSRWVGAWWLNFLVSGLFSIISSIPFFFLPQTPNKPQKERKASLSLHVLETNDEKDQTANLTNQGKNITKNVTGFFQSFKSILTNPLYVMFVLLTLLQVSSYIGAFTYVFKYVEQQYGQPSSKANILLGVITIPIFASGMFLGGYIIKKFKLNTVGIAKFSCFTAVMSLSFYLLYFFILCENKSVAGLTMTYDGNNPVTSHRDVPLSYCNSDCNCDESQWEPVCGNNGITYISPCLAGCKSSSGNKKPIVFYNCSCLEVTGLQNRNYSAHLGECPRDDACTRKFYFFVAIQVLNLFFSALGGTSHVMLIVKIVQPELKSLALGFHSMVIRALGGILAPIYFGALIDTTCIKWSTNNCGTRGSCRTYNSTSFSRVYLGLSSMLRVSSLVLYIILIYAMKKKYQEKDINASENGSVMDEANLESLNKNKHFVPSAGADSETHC

[17] = Fraction unbound in rat liver by equilibrium dialysis method
[18] = Ratio of drug uptake in Wistar-Hannover rat unbound liver to plasma concentration at 10 mg/kg, po hydrochloride salt form of compound after 6 hrs by LC/MS-MS analysis; format: ADME, organism-based; conditions: liver and plasma
Summary of the method: (§4)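 Male Wistar-Hannover rats (n = 2 or 3) dosed orally as a suspension in 0.5% methyl cellulose with 0.1% Tween 80. Plasma and liver sampled 6 h post-dose. Kp is total liver/plasma; Kpu,u uses unbound fractions from equilibrium dialysis of plasma and liver.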

[19] = Ratio of drug uptake in Wistar-Hannover rat liver to plasma at 10 mg/kg, po hydrochloride salt form of compound after 6 hrs by LC/MS-MS analysis; format: ADME, organism-based; conditions: liver and plasma; summary of the method: as §4
[20] = Drug uptake in Wistar-Hannover rat assessed as plasma concentration at 10 mg/kg, po hydrochloride salt form of compound after 6 hrs by LC/MS-MS analysis; format: ADME, organism-based
Summary of the method: (§5)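 Male Wistar-Hannover rats, n = 2 or 3, given an oral suspension in 0.5% methyl cellulose with 0.1% Tween 80; one compound was dosed as the HCl salt. Total plasma and liver concentrations were measured 6 h post-dose. Kp = liver/plasma total concentration. Kpu,u uses fu values from equilibrium dialysis.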

[21] = Drug uptake in Wistar-Hannover rat liver at 10 mg/kg, po using hydrochloride salt form of compound after 6 hrs by LC/MS-MS analysis; format: ADME, organism-based; conditions: read-out: Drug uptake; summary of the method: as §5
[22] = system: Rattus norvegicus; experiment: Effect on triglyceride accumulation in po dosed Sprague-Dawley rat high fat dietary model assessed as reduction in triglyceride level after 42 days by XPT clinical analyzer; format: functional, organism-based; conditions: time 42.0 day
Summary of the method: (§6)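 High-fat-diet-fed Sprague-Dawley rats dosed orally for 42 days, with chow-fed and vehicle controls, n = 10 per group. Read-out is hepatic triglyceride, reported as mean ± SEM.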

[23] = system: Rattus norvegicus; experiment: Inhibition of DNL in po dosed Sprague-Dawley rat assessed as reduction in DNL level in liver pretreated with one hr followed by [14C]-acetate treatment and measured after 1 hr; format: functional, organism-based
Summary of the method: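 Sprague-Dawley rats given single oral doses of 0.03–300 mg/kg in 0.5% methyl cellulose vehicle, n = 16 per dose. Read-out is incorporation of 14C-acetate into lipids in liver, bone marrow and lung, measured at 2 h post-dose relative to vehicle. Data are mean ± SEM. EC50 is reported with a 95% confidence interval.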

[24] = species: Homo sapiens; experiment: Inhibition of ACC (unknown origin) at 100 uM
[25] = system: Rattus norvegicus; experiment: Effect on triglyceride accumulation in Sprague-Dawley rat high fat dietary model at 10 mg/kg, po assessed as reduction in triglyceride level after 42 days by XPT clinical analyzer; format: functional, organism-based; conditions: time 42.0 day; summary of the method: as §6

SMILES	IC50 [1] [nM]	IC50 [2] [nM]	Papp at 0.5 h, 2 µM [3] [×10⁻⁶ cm/s]	logD at 1 h [4]	other results
Cc1nc2cc(C(=O)N3CCC4(CC3)CC(=O)c3c(c(C(=O)O)nn3C(C)C)C4)ccc2[nH]1	1200	12000	0.5	–	–
CC(C)(C)n1cc2c(n1)C(=O)CC1(CCN(C(=O)c3cccc(-c4cccc(C(=O)O)c4)c3)CC1)O2	200	1500	1.3	–	–
CC(C)(C)n1cc2c(n1)C(=O)CC1(CCN(C(=O)c3ccnc(-c4ccc(C(=O)O)cc4)c3)CC1)O2	190	1100	–	-0.4	–
CC(C)n1ncc2c1C(=O)CC1(CCN(C(=O)c3cc(-c4ccc(C(=O)O)cc4)nc(N(C)C)c3)CC1)C2	5.6	7.7	13	1.4	Cmax [5]: < 1 ng/mL; solubility thermodynamic at 24 h [6]: 3 µM (≈ 1.55 µg/mL); half-life [7]: 7.5 h; clearance [8]: 31.3 mL/min/kg; solubility thermodynamic at 24 h [9]: 13 µM (≈ 6.7 µg/mL); solubility thermodynamic at 24 h [10]: 2 µM (≈ 1.03 µg/mL); hepatocyte CLint [11]: < 3 µL/min/1e6 cells; uptake ratio at up to 3 µM [12]: 1.4; Vd [13]: 5.2 L/kg; AUC(0-t) [14]: 519 ng·h/mL; fraction unbound [15]: 0.057; uptake ratio at up to 3 µM [16]: 2.1; fraction unbound [17]: 0.026
CC(C)n1ncc2c1C(=O)CC1(CCN(C(=O)c3cc(-c4ccc(C(=O)O)cc4)nc(N(C)C)c3)CC1)C2.Cl	–	–	–	–	Kp uu at 6 h [18]: 79; Kp at 6 h [19]: 173; concentration at 6 h [20]: 57.4 ng/mL; concentration at 6 h [21]: 9920 ng/mL
COc1cc(C(=O)N2CCC3(CC2)CC(=O)c2c(cnn2C(C)C)C3)cc(-c2ccc(C(=O)O)cc2)n1	–	–	–	–	Activity [22]: Dose-dependent effect; inhibition [23]: Dose-dependent effect; inhibition [24]: inactive; Activity [25]: Active
CN(C)c1cc(C(=O)N2CCC3(CC2)CC(=O)c2nn(C(C)(C)C)cc2O3)cc(-c2ccc(C(=O)O)cc2)n1	9.4	17	0.5	0.8	hepatocyte CLint [11]: 7.5 µL/min/1e6 cells
CC(C)(C)n1cc2c(n1)C(=O)CC1(CCN(C(=O)c3cccc(-c4ccc(C(=O)O)cc4)c3)CC1)O2	92	440	2.5	–	–
CC(C)(C)n1cc2c(n1)C(=O)CC1(CCN(C(=O)c3ccc4[nH]nc(C(=O)O)c4c3)CC1)O2	33	130	< 0.4	–	–
